p47phox inh: inhibitors of human p47phox binding; P14598; p47phox/p22phox peptide binding, fluorescence polarization, 2 h; inhibition, % at 24.7 µM; 220,000 compounds, 0.53% hits; AID 1274
Diaph act CS: counter-screen for diaphorase-based assays: diaphorase activators and chemical reducers. Diaphorase/resazurin coupled assay, resorufin fluorescence, 16 min; active compounds read high; 1 = vehicle wells, 0 = NADH-free wells. activation factor at 20 µM. 190,000 compounds, 0.005% hits. AID 1229;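 active = diaphorase activity raised at least twofold by the compound at 20 µM; inactive = activation factor below 2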
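Test system: Clostridium kluyveri diaphorase, purified enzyme; input: enzyme 0.07 U/mL final; buffer or medium: 50 mM HEPES pH 7.4 with 4.542 mM MgCl2, 0.005% Tween 20; also added: 0.114 mM NADH and 0.1 mM resazurin, final amounts; schedule: 16 min enzyme reaction, ambient temperature; technique: fluorescence of resorufin, 544 nm excitation, 590 nm emission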
Hck Nef HTS: blocks Nef-activated human Hck kinase; P08631; inhibition, % at 20 µM; 220,000 compounds, 0.68% hits; Recombinant Hck-YEEI plus Nef, Z-Lyte FRET kinase assay;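 active = Hck-Nef kinase inhibition above about 50%, limit read from the data; inactive = inhibition below that limit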
Target sequence (P08631 whole entry, looked up): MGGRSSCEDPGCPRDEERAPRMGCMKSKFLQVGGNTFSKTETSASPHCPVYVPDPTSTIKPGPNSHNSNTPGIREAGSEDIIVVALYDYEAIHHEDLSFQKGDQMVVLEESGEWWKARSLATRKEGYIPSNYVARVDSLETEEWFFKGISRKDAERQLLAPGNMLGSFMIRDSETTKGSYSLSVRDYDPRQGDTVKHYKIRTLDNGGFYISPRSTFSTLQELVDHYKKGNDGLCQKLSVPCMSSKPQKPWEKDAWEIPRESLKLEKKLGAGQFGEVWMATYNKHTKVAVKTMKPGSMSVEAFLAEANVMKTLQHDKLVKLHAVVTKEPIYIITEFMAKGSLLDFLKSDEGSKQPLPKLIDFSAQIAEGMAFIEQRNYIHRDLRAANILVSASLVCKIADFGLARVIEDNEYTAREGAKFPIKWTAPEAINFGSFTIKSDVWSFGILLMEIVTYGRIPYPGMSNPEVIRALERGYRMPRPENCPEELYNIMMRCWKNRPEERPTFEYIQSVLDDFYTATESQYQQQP
eIF4E 4G PPI: eIF4E/eIF4G interaction inhibition in translation initiation; TR-FRET eIF4E-eIF4GI(517-606) binding, 2 h; inhibition, % at 21.7 µM; 220,000 compounds, 0.37% hits
14-3-3 Bad inh: disrupts binding of bovine 14-3-3 zeta to phospho-Bad peptide; TR-FRET 14-3-3zeta/Dy647-pBad peptide displacement, 1 h; inhibition, % at 21.7 µM; 220,000 compounds, 0.71% hits;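 active = inhibition above about 70%, limit read from the data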
Hck Nef conf: Hck-Nef kinase inhibition, confirmation. shares compounds with Hck Nef HTS. Recombinant Hck-YEEI:Nef, Z-Lyte FRET kinase assay. calls only at 10 µM. 1,300 compounds, 28% hits. AID 463188;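 active = average inhibition of at least 50%, with Z-scores no higher than 3 in both the phospho-tyrosine peptide and fluorescence counterscreens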
A number is an active result; . = inactive; / = no result shown; + = active, no number; [ ] = another dose, or the depositor's remark. The list is not random: actives were taken first. Their share in the collection is about 2%.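 Rule for the calls, unless noted: active = inhibition above about 30% (limit read from the data); inactive = the rest.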

SMILES | p47phox inh | Diaph act CS | Hck Nef HTS | eIF4E 4G PPI | 14-3-3 Bad inh | Hck Nef conf
O=c1c2ccccc2nc(SCc2ccccc2)n1CC1CCCO1 (configuration not stated) | . | / | . | . | . | /
Nc1nc(SCC(=O)NCCc2ccccc2)[nH]c(=O)c1-c1ccccc1 | . | . | . | . | . | /
NC(=O)c1c(NC(=O)Cn2nc(C(=O)O)c3ccccc3c2=O)sc2c1CCC2 | . | / | 91.0 | . | . | .
Brc1cccc(C2CC(c3ccccc3)n3nnnc3N2)c1 (configuration not stated) | . | . | . | 34 | . | /
CCOC(=O)c1c(C)oc2c1c(CN1CCN(CCO)CC1)c(O)c1ccccc12 | 37.7 | . | . | . | . | /
COc1ccc(OC)c(-c2c3cc(O)c(=O)cc-3oc3cc(O)c(O)cc23)c1 | . | . | 54.4 | 51.2[fluorescence artefact?] | 74.6[fluorescence artefact?] | .
COCCNC(=O)/C(C#N)=C1\N=C(N)c2ccccc21 | . | . | 53 | . | . | .
CCOC(=O)c1cc(C(=O)OCC)c(=O)[nH]c1N1CCCC1 | . | . | . | . | . | /
NS(=O)(=O)c1ccc(N2N=C(c3ccc(Br)cc3)CC2c2ccc(F)cc2)cc1 (configuration not stated) | . | . | 116.6 | . | . | .
COc1cc(-c2cc(=O)c3ccccc3o2)ccc1O | . | . | . | . | . | /
O=C(CN1CCN(C(c2ccccc2)c2ccccc2)CC1)N1CCOCC1 | . | . | . | . | 73.3 | /
COc1ccc(C(=O)n2cc(C(=O)c3cc(C)ccc3O)cn2)cc1OC | . | . | 67.3 | . | . | +
CCCCCCc1cc2cc(C(=O)OCC)c(=O)oc2cc1O | . | / | + | . | . | /
N#Cc1cc2c(=O)n3ccccc3nc2n(CCCn2ccnc2)c1=N | / | . | 55.4 | / | / | .
COCCN(CCOC)C(=O)COC(=O)c1ccc(Cl)c(S(=O)(=O)N(C)c2ccccc2)c1 | . | . | . | . | . | /
O=C(O)/C=C/C(=O)NCCC(c1ccccc1)c1ccccc1 | . | / | . | . | . | /
OC1(c2cccnc2)CCN(Cc2nnnn2C2CCCCC2)CC1 | . | . | . | . | 84 | /
c1ccc2c(Nc3ccc4c(c3)OCCO4)c3c(nc2c1)CCCC3 | . | . | . | . | . | /
Cc1ccc(C2=Nc3ccc(Br)cc3C(c3ccncc3)=NN2)cc1 | . | / | . | . | . | /
NS(=O)(=O)c1ccc(N2N=C(c3ccccc3)CC2c2cccc(F)c2)cc1 (configuration not stated) | . | . | . | . | . | /
Cc1cc(C(=O)NNS(=O)(=O)c2cccc(Cl)c2)nn1C(C)(C)C | . | / | . | . | . | /
CCOCCCNCC(=O)NCC1CCCCC1 | . | . | . | . | . | /
COc1ccc(NC(=O)CSc2c(C)nn(-c3nnc(C)c(=O)[nH]3)c2C)cc1 | . | . | 108 | . | . | .
Cc1cc(Br)ccc1NC(=O)CNC(=O)CN1C(=O)NC2(CCCCCC2)C1=O | . | . | . | . | . | /
COc1ccccc1CN(Cc1nc2ccccc2c(=O)[nH]1)S(=O)(=O)c1ccc2ccccc2c1 | . | . | 109.6 | . | . | .
SMILES | p47phox inh | Diaph act CS | Hck Nef HTS | eIF4E 4G PPI | 14-3-3 Bad inh | Hck Nef conf
O=C(Nc1cccc(F)c1)NC1CCN(Cc2ccccc2)CC1 | . | . | . | . | . | /
CC1(C)CC(=O)C(C=NCCN2CCNCC2)=C(O)C1 | . | . | . | . | . | /
N#Cc1ncn(-c2ccc(Oc3ccccc3)cc2)c1N | . | . | 74 | . | . | .
Cc1ccc(C2=NOC(=O)/C2=C\C=C\c2ccccc2)cc1 | . | . | 56.0 | . | . | .
CCn1nc(C)c(CN2CCc3c([nH]c4ccccc34)C2c2ccc(F)c(OC)c2)c1C (configuration not stated) | . | . | . | . | . | /
CCc1cc(-c2[nH]ncc2-c2ccc3c(c2)OCO3)c(O)cc1O | . | . | 65.0 | . | . | +
Oc1cccc(Nc2nc(O)c(/C=C3\C=Nc4ccccc43)s2)c1 | . | / | 88.2 | . | 73.1 | +
O=c1[nH]c2ccc(N=Cc3c(O)ccc4cc(Br)ccc34)cc2[nH]1 | . | . | 63 | . | . | +
CCc1ccc(C(=O)NNc2ccc(Cl)cc2)cc1 | . | / | . | . | . | /
CCOC(=O)c1cc(-c2ccc(OC)cc2)nc2c1c(C)nn2CCC(N)=S | . | . | . | . | . | /
COc1cc2c(C#N)c(N3CCN(C)CC3)nc(N)c2c(N)n1 | . | . | . | . | . | /
Cc1ccc(-c2nn(C)c(=O)c3ccccc23)cc1CNC(=O)Cn1nc(-c2ccccc2)c2ccccc2c1=O | 41 | . | . | . | . | /
CC1=C(C(=O)OCC2CCCO2)C(c2ccc(C)cc2)C2=C(CCCC2=O)N1 (configuration not stated) | / | . | 63.2 | . | . | .
CCc1sc(/C=C(/C#N)C(N)=S)cc1[N+](=O)[O-] | . | . | 63.2 | . | . | .
COc1ccc(Cn2c(C3CCCCC3)nc3c(c(=O)c4ccccc4n3C)c2=O)cc1 | . | / | 71 | . | . | .
C(=N\NCc1ccccc1)/c1ccc2nccnc2c1 | . | / | 68.4 | . | . | +
O=C(CSc1nnc(NC(=O)c2ccco2)s1)Nc1ccc2c(c1)OCCO2 | . | . | . | . | . | /
CCOC(=O)c1c(C)oc2c1c(CN1CCN(C(=O)OCC)CC1)c(O)c1ccccc12 | . | . | . | . | . | /
CCc1ccc(C(=O)NNC(=O)OC)cc1 | . | . | . | 72 | . | /
COc1cc2c(cc1OC)CN(c1nc(-c3cccnc3)nc3ccccc13)CC2 | . | . | 67.9 | . | . | +
COc1cc2c(C#N)c(N3CCCC3)nc(N)c2c(N)n1 | . | / | 62.9 | . | . | +
O=C(Cn1nc(-c2ccc3c(c2)OCCO3)ccc1=O)Nc1ccc(-n2cnnn2)cc1 | . | . | 52.3 | . | . | .
O=C(CN1CCOCC1)n1c2ccccc2c2ccccc21 | . | . | . | . | 75.0 | /
O=C(Oc1ccc(-c2cnc3ccccc3n2)cc1)c1cc([N+](=O)[O-])ccc1Cl | 35.5 | . | 52.7 | . | . | +
CCn1c(SCC(=O)Nc2ccc(-c3nc4ccc(C)cc4s3)cc2)nnc1-c1ccccc1 | . | . | 61.6 | . | 91.0[fluorescence artefact?] | +
SMILES | p47phox inh | Diaph act CS | Hck Nef HTS | eIF4E 4G PPI | 14-3-3 Bad inh | Hck Nef conf
Cc1c(Br)c(O)c(Br)c2sc(=O)oc12 | . | / | . | . | . | /
CC(=O)Nc1sc(N/N=C/c2ccccc2F)nc1-c1ccc(C)cc1 | . | / | . | . | . | /
Cc1cc(O)c(C(=O)/C=C/c2cccc([N+](=O)[O-])c2)c(=O)o1 | . | / | 107.6 | . | . | .
Cn1c(N)c(C(=O)COC(=O)CC2CC3CCC2C3)c(=O)n(C)c1=O (configuration not stated) | . | . | . | . | . | /
O=[N+]([O-])c1ccc(OCCO)c(P(=O)(c2ccccc2)c2ccccc2)c1 | . | / | . | . | . | /
Cc1nc2c(ccc3nc(NC(=O)C4CC4)sc32)s1 | . | . | 54.0 | . | . | .
CSc1ccc(/C=N/Nc2cccc(C(=O)O)c2)cc1 | . | . | . | 35 | 85 | /
CC(C)OC(=O)c1cccnc1N1CCN(c2cccc(Cl)c2)CC1 | . | . | . | . | . | /

Source: PubChem
